High-throughput results as filed in PubChem BioAssay.
ALR inh – inhibitors of human ALR sulfhydryl oxidase, primary screen, biochemical, H2O2 detection, HRP-luminol luminescence, single point | inhibition, % (test concentration not listed) | actives 3.8% (n = 290,000) | purified ALR, DTT oxidation | FAD-linked sulfhydryl oxidase ALR (Homo sapiens), P55789 | AID 485317, 2010;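 active = mean replicate inhibition above about 79%, with every replicate also reaching it, limit read from the data; inconclusive = only one of the two criteria met; inactive = mean below limit and not every replicate reaching it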
Target sequence (P55789 whole entry, looked up): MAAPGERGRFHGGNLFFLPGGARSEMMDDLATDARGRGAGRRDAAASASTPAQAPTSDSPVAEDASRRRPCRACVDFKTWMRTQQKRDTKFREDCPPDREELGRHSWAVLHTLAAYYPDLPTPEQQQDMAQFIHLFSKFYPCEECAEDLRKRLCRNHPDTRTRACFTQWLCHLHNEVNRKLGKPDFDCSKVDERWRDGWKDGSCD
PfM18AAP inh – PfM18AAP inhibitors, malaria aminopeptidase, primary screen, biochemical, QFRET, recombinant enzyme; inhibition, % at 7.35 µM; AID 1822, 2009; M18 aspartyl aminopeptidase (Plasmodium falciparum 3D7); H-Glu-NHMec fluorogenic cleavage; actives 1.2% (n = 290,000);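 active = inhibition above the campaign mean inhibition over all tested compounds plus 3 SD, cut at about 28% in these data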
HDAC3 inh – HDAC3 deacetylase inhibitors, primary screen, biochemical, fluorescence, cell-free homogeneous. Histone deacetylase 3 (Homo sapiens), O15379. recombinant HDAC3, fluorogenic peptide/trypsin coupled. inhibition, % at 8.3 µM. actives 0.15% (n = 320,000); in the data active = inhibition above about 26%, passing the limit was not always enough; inconclusive = no clear call, values can overlap the other calls
Target sequence (O15379 whole entry, looked up): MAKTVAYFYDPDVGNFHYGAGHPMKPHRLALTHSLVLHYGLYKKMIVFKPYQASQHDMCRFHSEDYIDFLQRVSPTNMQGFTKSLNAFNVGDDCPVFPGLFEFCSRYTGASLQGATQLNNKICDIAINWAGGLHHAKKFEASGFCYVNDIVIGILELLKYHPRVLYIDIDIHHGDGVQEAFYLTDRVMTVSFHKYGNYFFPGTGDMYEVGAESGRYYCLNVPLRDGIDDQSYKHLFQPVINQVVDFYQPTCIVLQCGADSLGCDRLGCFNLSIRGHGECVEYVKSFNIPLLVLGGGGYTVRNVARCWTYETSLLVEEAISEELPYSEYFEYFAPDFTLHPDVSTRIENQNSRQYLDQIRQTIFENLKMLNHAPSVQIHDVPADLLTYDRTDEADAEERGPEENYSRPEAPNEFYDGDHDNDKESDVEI
UCH37 DUB inh – inhibitors of human UCH37 deubiquitinase, primary screen, biochemical, Ub-AMC cleavage, fluorescence; purified proteasome/UCH37; inhibition, % (concentration not given with the values); actives 0.33% (n = 330,000); AID 588478, 2011;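 active = mean inhibition over replicate wells above about 20%, limit read from the data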
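Signal – fluorescence, ex 355 nm, em 460 nm · System – Proteasome-bound UCH37 · Input – 0.15 nM proteasome as dispensed · Timing – 30 min preincubation with enzyme, 25 min cleavage at room temperature · Read-out basis – percent inhibition of cleavage signal versus uninhibited and no-proteasome wells · Medium – Tris-HCl pH 7.4 with ATP-MgCl2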
Rtt109 HAT inh – inhibitors of C. albicans Rtt109/Vps75 HAT, primary screen, biochemical, ThioGlo CoA-SH fluorescence, plate reader; Histone acetyltransferase RTT109 (Candida albicans (strain SC5314 / ATCC MYA-2876)), …; purified Rtt109/Vps75, 4 h; inhibition, % at 34.9 µM; actives 0.16% (n = 330,000);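 active = inhibition of at least 50% in every replicate; inconclusive = best replicate reaches 50% inhibition but some replicates fall short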
FAS-TE inh – FAS thioesterase domain inhibitors, primary screen, biochemical, fluorescence intensity, uHTS; recombinant FAS-TE, OMFH fluorogenic substrate, fluorescence endpoint; inhibition, % at 15 µM; actives 0.67% (n = 360,000); AID 602261, 2012;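 active = compounds whose normalised, plate-corrected inhibition of enzyme fluorescence in the single-dose primary screen is 50% or more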
A number is an active result; 0 = inactive; ? = inconclusive; - = no result shown. This is a sample that favours compounds with a hit; in the whole collection about 4.6% have one here.

SMILES	ALR inh	PfM18AAP inh	HDAC3 inh	UCH37 DUB inh	Rtt109 HAT inh	FAS-TE inh
COc1ccc(-c2nc(CS(=O)CC(=O)NC3CCCCC3)c(C)o2)cc1OC (centres undefined)	99.3	0	0	0	0	0
COCCCNC1=C(C#N)C(=O)NC(c2cccc([N+](=O)[O-])c2)S1 (centres undefined)	-	-	-	-	-	0
Cc1ccc(S(=O)(=O)NNC(=O)c2cccc(O)c2)cc1	0	30	0	0	0	0
C#CCOCCOCCOCCNc1nc(N2CCN(C(=O)CCCCCCCCCCNC(=O)[C@H](CCCCN)n3cc(C[C@@H](C)CC)nn3)CC2)nc(N2CCN(C(=O)CCCCCCCCCCNC(=O)[C@H](CCCN=C(N)N)n3cc(C[C@@H](C)CC)nn3)CC2)n1	0	-	?	-	?	0
Cc1ccsc1C(=O)NN=Cc1ccc([N+](=O)[O-])cc1	-	-	-	0	-	-
Cc1cc(NC(=NS(=O)(=O)c2ccc(Cl)cc2)c2ccc(F)cc2)no1	-	-	-	0	-	-
COc1ccc(O)c(C(=O)c2cnn(C(=O)c3cccc(N(C)C)c3)c2)c1	0	-	30.0	-	0	0
CCOC(=O)C1CCN(S(=O)(=O)c2cccc(-c3cn4ccccc4n3)c2)CC1	99	0	0	0	0	0
C=CCN1C(=O)C(Cc2ccc(F)cc2)SC1=NN=Cc1cccs1 (centres undefined)	-	-	-	0	-	-
CC(C)c1ccc(C=NNC(=O)c2cccc(S(=O)(=O)N3CCOCC3)c2)cc1	-	-	-	0	-	-
Cc1ccc(NC(=O)CSc2nccn2Cc2ccco2)cc1	89.4	0	-	0	0	0
COc1ccc(C=NNC(=O)C(=O)NCc2cccnc2)cc1OC	-	-	-	0	-	-
O=C(CSc1nc(O)cc(=O)n1-c1ccccc1)Nc1nc2ccccc2s1	99.2	0	0	0	0	0
O=C(Cc1ccccc1)NN=C/C=C/c1ccccc1[N+](=O)[O-]	-	-	-	0	-	-
CC(CC(=O)Nc1ccc2c(c1)OCCO2)=NNC(=O)Cc1ccc(Cl)cc1	-	-	-	0	-	-
Cc1ccc(S(=O)(=O)NNC(=O)c2ccc(F)cc2)cc1	0	0	0	0	0	0
CCC(=O)NN=C(C)CC(=O)Nc1ccc2ccccc2c1	-	-	-	0	-	-
O=C(NCC1CCCO1)C(=O)NN=Cc1ccccc1C(=O)O (centres undefined)	-	-	-	0	-	-
COc1ccc(OC)c(NC(=O)c2c(NC(=O)CCC(=O)O)sc3c2CCCCC3)c1	0	37	0	0	0	0
COC(=O)c1sc2ccccc2c1NC(=O)c1ccc(S(=O)(=O)N2CC(C)CC(C)C2)cc1 (centres undefined)	0	0	0	0	0	0
CCn1c(=S)sc2c(=O)n(-c3ccccc3)c(SCC(=O)NCc3ccco3)nc21	0	0	0	0	0	0
O=C(CS(=O)c1ccc(C(F)(F)F)cc1[N+](=O)[O-])Oc1ccccc1 (centres undefined)	99	0	0	0	0	0
N#C/C(=C\c1ccc(O)c(O)c1)C(=O)N1CCc2ccccc21	99.5	-	0	0	0	0
CCc1ccccc1NC(=O)CSc1nc(C)c(C)o1	99	0	0	0	0	0
CC(=NNC(=S)NC1CCCCC1)c1c(F)cccc1F	-	-	-	0	-	-
SMILES	ALR inh	PfM18AAP inh	HDAC3 inh	UCH37 DUB inh	Rtt109 HAT inh	FAS-TE inh
CC1(C)OC(=O)N(c2ccccc2)C12C=Cc1cc(Br)ccc1O2 (centres undefined)	0	0	0	0	53.4	0
N#C/C(=C\c1cc2c(cc1Br)OCO2)C(=O)NCC1CCCO1 (centres undefined)	97.6	0	0	0	0	0
CCN(CC)c1ccc(/C=N/n2c(-c3ccccc3Br)n[nH]c2=S)cc1	97	0	0	-	0	0
COC(=O)CCc1nc2ccccc2[nH]c1=O	0	0	0	0	0	0
Nc1ccc(-c2nc3c(Cl)cc(N)cc3[nH]2)cc1	99	0	0	0	0	0
COc1cc(-c2cc(=O)c3c(O)cc(O)cc3o2)ccc1O	0	0	0	0	-	0
Cc1[nH]c2ccccc2c1Cc1n[nH]c(=S)o1	96	0	0	0	0	0
CCc1ccccc1NC(=O)CSc1nnc([C@@H](N)Cc2ccccc2)o1	0	0	0	0	-	0
CC(=NNC(=O)COc1ccc(C(C)(C)C)cc1)c1ccc(N2CCOCC2)cc1	-	-	-	0	-	-
COc1ccc(-c2n[nH]c(=S)n2N=C/C=C/c2ccccc2OC)cc1	-	-	-	0	-	-
COc1ccc2c(c1)C(C)=CC(C)(C)N2S(=O)(=O)c1ccc(C)cc1	0	0	0	23	0	0
O=c1c2oc3ccccc3c2[nH]c(=S)n1-c1ccccc1	92.1	0	0	0	0	0
COc1cccc(NC2=C(NCCO)C(=O)c3ccccc3C2=O)c1	87.2	0	0	0	0	0
O=C(CSc1ccc2c(c1)OCCO2)Nc1ccc(Cl)cn1	89	0	0	0	0	0
CC1=CC(=Nc2c(C)n(C)n(-c3ccccc3)c2=O)C=CC1=O	-	0	0	-	-	-
COc1cc2c(cc1O)CCN(C(=O)CSc1nncn1C)[C@@H]2C	82	-	0	0	0	0
Brc1ccc(-c2csc(NC3=NCCCCC3)n2)cc1	0	0	0	0	0	0
CC(C)Oc1ccc(CNC(=O)c2ccc3c(c2)N(C)CCS3)cc1	0	0	0	0	0	0
Cc1ccc(-c2nc(CS(=O)(=O)CC(=O)NCCCN3CCN(C)CC3)c(C)o2)cc1	0	0	0	0	0	0
Oc1c(Cl)cc(Cl)cc1CNc1ccc(Br)cn1	93	0	0	0	0	0
COC(=O)C=c1sc(=C(C#N)C(=O)N2CCOCC2)n(-c2ccccc2)c1=O	-	-	-	0	-	-
COC(=O)NN=Cc1cn(CCCOc2ccccc2)c2ccccc12	-	-	-	0	-	-
Cc1cc(N)ccc1NC(=O)c1ccccc1	98.3	0	0	0	0	0
Cc1cc(NCCCN2CCOCC2)n2nc(C)c(-c3ccc(F)cc3)c2n1	98	0	0	0	0	0
CC(=O)Nc1ccc(C(C)=NNC(=O)c2ccc(CN3CCOCC3)cc2)cc1	-	-	-	0	-	-
SMILES	ALR inh	PfM18AAP inh	HDAC3 inh	UCH37 DUB inh	Rtt109 HAT inh	FAS-TE inh
CN(C)c1ccc(NC(=O)COC(=O)c2cc(=O)c3ccccc3o2)cc1	99	0	0	0	0	0
Cc1ccc(-c2nn(-c3ccccc3)cc2C=C2SC(=S)N(CCS(=O)(=O)O)C2=O)cc1	-	-	-	-	-	0
C/C(O)=C\c1nc2ccccc2oc1=O	94.8	0	0	-	0	0
Cc1ccc(C(=O)NN=Cc2ccc(OC(=O)c3cccc(F)c3)cc2)cn1	-	-	-	0	-	-
O=C(CSc1nnc(-c2cccnc2)o1)Nc1nccs1	99	-	0	0	0	0
Cc1ccc(NC(=O)C(C)SCc2nc3sc(C)c(C)c3c(=O)[nH]2)nc1 (centres undefined)	99	-	0	0	0	0
COc1ccc(NC(=O)CSc2nc(O)cc(=O)n2-c2ccccc2)cc1	98.7	0	0	0	0	0
